Shown are actives, neighbours in structure and some others; about 3.7% of the full set was active somewhere.
KCNQ1 inh – inhibitors of human KCNQ1 channel, primary screen, cell-based, thallium flux, high-throughput; CHO-K1 KCNQ1, FluxOR thallium flux fluorescence; stronger effect = higher value; AID 2642, 2010; B-score at 10 µM; hit rate 1.3% among 310,000; Potassium voltage-gated channel subfamily KQT member 1 (Homo sapiens), P51787;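 active = compounds whose thallium flux B-score, printed positive for inhibition, exceeds three library SD while starting fluorescence stays within three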;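 note: channel opened by potassium depolarization with thallium stimulus after 20 min compound exposure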
Target sequence (P51787 whole entry, looked up): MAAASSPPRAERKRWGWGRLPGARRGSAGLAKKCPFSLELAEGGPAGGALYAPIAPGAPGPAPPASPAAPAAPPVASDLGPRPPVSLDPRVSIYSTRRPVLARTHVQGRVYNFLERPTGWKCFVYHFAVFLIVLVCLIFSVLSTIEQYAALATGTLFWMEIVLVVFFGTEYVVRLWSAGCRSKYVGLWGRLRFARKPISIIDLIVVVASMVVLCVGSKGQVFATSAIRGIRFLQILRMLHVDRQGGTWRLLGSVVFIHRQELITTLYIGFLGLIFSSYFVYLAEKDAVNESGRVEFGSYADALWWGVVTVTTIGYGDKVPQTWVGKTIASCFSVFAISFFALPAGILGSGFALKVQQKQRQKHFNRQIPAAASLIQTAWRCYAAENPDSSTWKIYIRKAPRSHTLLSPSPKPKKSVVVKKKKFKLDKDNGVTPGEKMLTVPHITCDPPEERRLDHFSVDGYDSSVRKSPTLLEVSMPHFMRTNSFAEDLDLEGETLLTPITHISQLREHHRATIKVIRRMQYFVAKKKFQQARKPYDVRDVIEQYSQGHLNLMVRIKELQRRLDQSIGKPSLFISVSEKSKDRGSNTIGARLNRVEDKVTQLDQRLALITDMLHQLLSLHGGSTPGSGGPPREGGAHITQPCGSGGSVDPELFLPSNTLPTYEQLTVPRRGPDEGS
hERG protect – hERG rescue from dofetilide block, primary screen, cell-based, CHO-hERG, FluxOR thallium flux, dofetilide IC70; Voltage-gated inwardly rectifying potassium channel KCNH2 (Homo sapiens), Q12809; dofetilide IC70 present; activation (rescue from dofetilide block), less the hit threshold, % at 10 µM; hit rate 0.51% among 310,000;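 active = activation above the mean of controls blocked by dofetilide plus 5 SD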;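 note: thallium influx through hERG after potassium depolarization seen as dye fluorescence rise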
KCNQ1 pot – potentiators or activators of KCNQ1 channel, primary screen, cell-based, thallium flux, high-throughput. CHO-K1 KCNQ1, thallium flux FluxOR fluorescence; stronger effect = higher value. B-score at 10 µM. hit rate 0.35% among 310,000;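 active = fluorescence ratio B-score, a plate-corrected score, at least three library SD, with initial intensity B-score within 5 SD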
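System: CHO-K1 cells stably expressing KCNQ1 / Medium: assay buffer for compound exposure, DMSO matched across wells / Reagent: thallium- and potassium-containing depolarizing buffer / Compound: one concentration, matched DMSO / Incubation: 20 min compound pretreatment at room temperature / Measured by: kinetic FluxOR fluorescence, 10 s baseline plus 110 s post-stimulus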
KCNK9 inh – KCNK9 potassium channel inhibitors, primary screen, HEK293 cells, thallium flux. Potassium channel subfamily K member 9 (Homo sapiens), Q9NPC2. B-score at 10 µM. AID 488922, 2010. FluxOR thallium flux fluorescence; stronger effect = lower value. hit rate 1.2% among 310,000;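 active = ratio B-score over 3 SD below the library mean, with starting fluorescence within 5 SD of its mean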;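 note: negative B-score means less thallium flux so channel inhibition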
KCNK3 inh – human KCNK3 channel inhibitors, primary screen, CHO cells, FluxOR thallium flux, B-score; FluxOR fluorescence; stronger effect = lower value; B-score at 10 µM; hit rate 0.84% among 340,000; AID 602410, 2012;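 active = B-score under library mean minus 4 SD, starting fluorescence ratio at most library mean plus 5 SD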;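 note: more negative B-score means stronger inhibition of thallium flux through KCNK3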
Kir21 inh – inhibitors of mouse Kir2.1 inward-rectifier potassium channel; HEK293-Kir2.1, FluxOR thallium flux fluorescence; stronger effect = lower value; B-score at 10 µM; hit rate 0.85% among 310,000; AID 1672, 2009;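 active = fluorescence ratio B-score at or below minus 3 SD of library scores, with starting-brightness B-score within 2 SD, cut at about -4.2 in these data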;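 note: channel flux triggered by added potassium and thallium sulfate stimulus; B-score of peak minus minimum fluorescence over baseline after thallium stimulus; more negative B-score means stronger Kir2.1 block with less thallium influx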
KCNQ1 inh valid – KCNQ1 potassium channel inhibitors, confirmation, cell-based, Tl flux, duplicate. shares compounds with KCNQ1 inh. KCNQ1 cell line, FluxOR thallium flux fluorescence. inhibition, % at 10 µM. hit rate 93% among 1,600;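 active = primary screen active, with duplicate mean exceeding buffer control mean plus 3 SD of buffer wells, cut at about 28% in these data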;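 note: 0% = buffer control ratio and 100% = XE991 inhibitor control ratio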
CHO KCNQ1 ctr – thallium flux effects in parental CHO cells, counter-screen for KCNQ1 inhibitor project, cell-based, Tl flux; shares compounds with KCNQ1 inh; parental CHO-K1, FluxOR thallium flux fluorescence ratio; stronger effect = lower value; zero means no signal rise above baseline; fluorescence ratio (Tl flux) at 10 µM; hit rate 21% among 1,600; AID 588366, 2011;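 active = mean of duplicate thallium-flux fluorescence ratios in parental host cells more than 5 SD below the buffer control mean, cut at about 0.38 in these data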;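 note: ratio is peak minus minimum fluorescence divided by baseline fluorescence; actives read low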
KCNQ1 ephys val – KCNQ1 channel inhibitors, confirmation, orthogonal assay, cell-based, automated electrophysiology; shares compounds with KCNQ1 inh; KCNQ1-CHO cells, automated patch clamp current; calls only at 10 µM; AID 624120, 2012; hit rate 20% among 490;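 active = KCNQ1 current drop exceeding 3 SD of negative control wells, seen in both duplicate runs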;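 note: steady state current during a 2 s step from -80 to +40 mV; negative values mean current inhibition and positive values mean potentiation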
KCNQ2 spec – KCNQ2 channel inhibition, selectivity assay for KCNQ1 inhibitor project, cell-based; hit rate 71% among 1,600; inhibition, % at 10 µM; KCNQ2 cells, FluxOR thallium flux fluorescence; AID 651746, 2012; shares compounds with KCNQ1 inh;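 active = mean percent inhibition of the KCNQ2 thallium signal more than 5 SD above the buffer-only control wells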;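 note: KCNQ2 expressed in CHO cells; 0% = buffer control wells and 100% = XE-991 inhibitor control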
KCNQ1 KCNE1 spec – KCNQ1/KCNE1 channel inhibition, selectivity assay for KCNQ1 inhibitor project, CHO-K1 cells, thallium flux, FluxOR | shares compounds with KCNQ1 inh | FluxOR thallium flux fluorescence | inhibition, % at 10 µM | hit rate 77% among 1,600;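 active = mean percent inhibition of duplicate wells above the buffer-only control mean plus 3 SD of those controls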;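 note: 0% = buffer only wells and 100% = XE-991 inhibitor control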
An asterisk follows results filed as active; i = inactive; . = no result given; + = active, no number.

SMILES	KCNQ1 inh	hERG protect	KCNQ1 pot	KCNK9 inh	KCNK3 inh	Kir21 inh	KCNQ1 inh valid	CHO KCNQ1 ctr	KCNQ2 spec	KCNQ1 KCNE1 spec	others
COc1cc(CCC(=O)N2CCN(c3ccccc3)CC2)cc(OC)c1OC	i	-9.8	i	i	i	-1.27	.	.	.	.
COCCN(C(=O)COC(=O)c1nc(Cl)ccc1Cl)c1c(N)n(Cc2ccccc2)c(=O)[nH]c1=O	i	-10.0	i	i	i	0.4	.	.	.	.
COc1ccc(OCC(=O)Nc2cccc(-c3nc4ccccc4[nH]3)c2)cc1	i	-7.9	i	i	i	-0.94	.	.	.	.
CCCCCCCCNc1ncnc2ccccc12	9*	-35.9	i	i	i	-8*	125.0*	0.372*	75.7%*	117.5%*
Cc1cccc(-c2cc(C(=O)Nc3ccc4c(c3)OCCO4)c3ccccc3n2)c1	9*	-10.4	i	i	i	0.77	77.5*	0.388	116.3%*	93.0%*
CC(=O)c1c(C)[nH]c(C(=O)NNC(=O)COc2cc(C)cc(C)c2)c1C	.	.	.	.	i	.	.	.	.	.
NC(=O)c1ccc(NC(=O)COC(=O)CC23CC4CC(CC(Br)(C4)C2)C3)cc1	.	.	.	.	i	.	.	.	.	.
COc1ccc(-c2cn[nH]c2-c2ccc(OCc3ccccc3)cc2O)cc1	7*	-8.7	i	-6.73*	i	0.72	107.0*	0.426	91.3%*	129.5%*	KCNQ1 ephys val=i
CCCc1cc(NCc2ccccn2)n2nc(C)c(-c3ccccc3)c2n1	8*	-16.3	i	i	i	-0.25	55.5*	0.419	108.3%*	83.5%*
COc1ccc(-n2cc(-c3ccccc3)nc2SC)cc1	6*	-15.3	i	i	i	0.07	94.0*	0.422	86.0%*	130.0%*	KCNQ1 ephys val=i
COc1cc(/C=C2\CCn3c2nc2cc(C(=O)O)ccc2c3=O)ccc1OC(F)F	i	-3.9	i	i	i	-1.62	.	.	.	.
Cc1cccc(OCC(=O)Nc2ccc3c(c2)nc(CCN2CCN(C)CC2)n3C)c1	9*	-5.2	i	i	i	-0.05	0.0	0.501	i	i
O=C1CCCCC1C(Nc1ccc(Br)cc1)c1ccccc1 (configuration not stated)	8*	-3.0	i	-6.58*	i	1.13	126.5*	0.439	89.0%*	171.5%*	KCNQ1 ephys val=+
O=C(Nc1ccccc1N1CCOCC1)c1ccccc1NS(=O)(=O)c1ccc(F)c(F)c1	7*	-7.9	i	i	i	-1.08	59.0*	0.446	74.3%*	i
CCCc1cc(=O)[nH]c(SCC(=O)Nc2cc(S(=O)(=O)N3CCCCC3)ccc2Cl)n1	.	.	.	.	i	.	.	.	.	.
CC(C)CCOc1cccc(OCC(=O)Nc2ccncc2)c1	12*	-14.3	i	i	i	-0.05	106.5*	0.448	i	40.5%*	KCNQ1 ephys val=i
CCN1C(=O)c2cccc3c(N)ccc(c23)C1=O	24*	-42.1	i	i	i	-22.8	+	0.0105*	i	i
COc1ccc(NC(C)=O)cc1S(=O)(=O)N1CCn2cccc2C1C (configuration not stated)	.	.	.	.	i	.	.	.	.	.
O=C1C(CCCNC(=S)NCc2ccccc2)NC(=S)N1Cc1ccccc1 (configuration not stated)	6*	-8.6	i	i	i	-1.11	77.5*	0.303*	i	115.0%*
CCOC(=O)c1ccc(NC(=O)c2cccc(S(=O)(=O)N3c4ccccc4CC3C)c2)s1 (configuration not stated)	7*	-10.8	i	i	i	-0.06	89.0*	0.468	i	109.5%*	KCNQ1 ephys val=i
Cc1ccc(C)c(NC(=S)NCCSc2ccc(Cl)cc2)c1	8*	-11.3	i	i	i	-1.93	121.5*	0.428	90.0%*	121.5%*	KCNQ1 ephys val=i
CC(C)(C)OC(=O)N(Cc1ccccc1)Cc1ccccc1OCc1ccc(NC(=O)C2CCC2)cc1	.	.	.	.	i	.	.	.	.	.
O=c1[nH]cc(S(=O)(=O)N2CCN(c3cccc(C(F)(F)F)c3)CC2)c(=O)[nH]1	i	-18.8	i	i	i	1.54	.	.	.	.
COc1cc2c(cc1OC)C(c1ccc(Br)cc1)CC(=O)N2 (configuration not stated)	i	-9.1	i	i	i	0.74	.	.	.	.
C/C(=N/NS(=O)(=O)c1ccc(C(C)(C)C)cc1)c1ccc2c(c1)OCO2	i	-7.7	i	i	i	0.85	.	.	.	.
SMILES	KCNQ1 inh	hERG protect	KCNQ1 pot	KCNK9 inh	KCNK3 inh	Kir21 inh	KCNQ1 inh valid	CHO KCNQ1 ctr	KCNQ2 spec	KCNQ1 KCNE1 spec	others
Cc1sc(NC(=O)c2cc(-c3ccccc3)nc3ccccc23)c(C(N)=O)c1C	6*	-6.2	i	i	i	-3.08	97.0*	0.464	100.3%*	140.0%*	KCNQ1 ephys val=i
COc1ccc(OC)c(S(=O)(=O)N2CCC(C(=O)Nc3ccccc3)CC2)c1	i	-9.9	i	i	i	-0.57	.	.	.	.
Cc1ccc(S(=O)(=O)N2CCN(C)CC2)c2nsnc12	i	-7.3	i	i	i	-0.25	.	.	.	.
O=C(COc1cccc(C(F)(F)F)c1)Nc1ccc(S(=O)(=O)N2CCCCC2)cc1	8*	-6.6	i	i	i	-0.59	107.0*	0.504	98.7%*	67.0%*	KCNQ1 ephys val=i
CC(=O)c1cccc(NC(=S)N2CCN(c3ccccn3)CC2)c1	i	-6.9	i	i	i	-0.73	.	.	.	.
Cc1ccc(-c2cn(-c3ccccc3)c3[n+]2CCCS3)cc1	i	-20.0	i	i	i	1.89	.	.	.	.
CC(NCC(=O)Nc1cc(S(=O)(=O)N2CCOCC2)ccc1Cl)c1ccc(Cl)cc1Cl (configuration not stated)	7*	-12.7	i	i	i	0	70.0*	0.431	60.3%*	91.5%*
Nc1nc(NCCc2ccccc2)nc(NCc2ccccc2)c1[N+](=O)[O-]	i	-10.9	i	i	i	0.33	.	.	.	.
